Test results taken from ChEMBL document CHEMBL1149260, “Synthesis of tropeines and allosteric modulation of ionotropic glycine receptors” (J Med Chem, 2004).

Columns and labels:
Rattus norvegicus = species on record: Rattus norvegicus; test: Displacement of [3H]strychnine from glycine receptor in Wistar rat spinal cord synaptosomal membranes; type: cell membranes; conditions: Membrane
[1] = target: T1, Serotonin 3 (5-HT3) receptor (Rattus norvegicus, UniProt P35563+Q9JJ16); test: Displacement of [3H]granisetron from 5HT3 receptor in Wistar rat cerebral cortex synaptosomal membranes; type: cell membranes, Membrane
T1 sequence (P35563 whole entry): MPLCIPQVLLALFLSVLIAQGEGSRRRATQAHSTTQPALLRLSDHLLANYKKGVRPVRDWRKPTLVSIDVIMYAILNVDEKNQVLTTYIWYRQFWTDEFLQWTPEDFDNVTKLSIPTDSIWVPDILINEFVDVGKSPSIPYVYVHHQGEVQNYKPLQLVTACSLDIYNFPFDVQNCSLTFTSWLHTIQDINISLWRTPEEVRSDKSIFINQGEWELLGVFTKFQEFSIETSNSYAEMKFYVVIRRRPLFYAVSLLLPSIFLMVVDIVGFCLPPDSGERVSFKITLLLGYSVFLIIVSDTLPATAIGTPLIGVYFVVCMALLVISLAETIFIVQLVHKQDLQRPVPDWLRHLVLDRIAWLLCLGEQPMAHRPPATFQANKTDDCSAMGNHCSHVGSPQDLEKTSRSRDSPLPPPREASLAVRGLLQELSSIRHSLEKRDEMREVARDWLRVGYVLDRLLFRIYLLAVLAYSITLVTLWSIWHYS
T1 sequence (Q9JJ16 whole entry): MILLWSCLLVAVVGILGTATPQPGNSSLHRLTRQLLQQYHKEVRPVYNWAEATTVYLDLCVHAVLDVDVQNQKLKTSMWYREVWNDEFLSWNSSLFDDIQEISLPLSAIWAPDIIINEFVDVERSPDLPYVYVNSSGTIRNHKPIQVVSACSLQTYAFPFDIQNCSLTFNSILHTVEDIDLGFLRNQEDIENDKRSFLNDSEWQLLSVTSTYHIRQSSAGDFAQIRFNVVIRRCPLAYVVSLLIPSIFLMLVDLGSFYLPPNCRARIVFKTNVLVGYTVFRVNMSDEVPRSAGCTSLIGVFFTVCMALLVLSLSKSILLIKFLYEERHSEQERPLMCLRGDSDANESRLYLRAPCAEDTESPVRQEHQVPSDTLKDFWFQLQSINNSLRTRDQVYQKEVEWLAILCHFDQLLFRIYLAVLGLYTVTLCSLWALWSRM
Procedure, shortened: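 Male Wistar rat cerebral cortex plus hippocampus synaptosomal membranes, in 10 mM HEPES with 140 mM NaCl (pH 7.5). Incubated with 0.3 nM [3H]granisetron and varied tropeine concentrations for 2.5 h on ice. Nonspecific binding defined with 10 µM granisetron. Duplicate aliquots filtered on PEI-presoaked GF/B filters. Displacement curves fitted with variable slopes; 3-6 experiments.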

[2] = target: Serotonin 3 (5-HT3) receptor (Rattus norvegicus) (UniProt P35563+Q9JJ16); test: Selectivity for glycine receptor measured as KA over 5HT3 receptor measured as IC50 in Wistar rat synaptosomal membranes; type: cell membranes

| Structure (SMILES) | -Log KA (Rattus norvegicus) | IC50 [1] [nM] | Selectivity ratio [2] |
| --- | --- | --- | --- |
| CN1[C@@H]2CC[C@H]1C[C@H](OC(=O)c1cccc([N+](=O)[O-])c1)C2 | 5.84 | – | – |
| CN1[C@@H]2CC[C@H]1C[C@@H](NC(=O)c1cc(Cl)cc3c1OC(C)(C)C3)C2 | 6.57 | – | – |
| O=C(O[C@@H]1C[C@H]2CC[C@@H](C1)N2)c1cccc(Cl)c1 | 7.65 | 692 | 33.7 |
| COc1cccc(C(=O)O[C@@H]2C[C@H]3CC[C@@H](C2)N3C)c1 | 7.08 | 71 | 0.87 |
| CN1[C@@H]2CC[C@H]1C[C@@H](OC(=O)c1cc(Cl)cc(Cl)c1)C2 | 5.99 | – | – |
| O=C(O[C@H]1C[C@H]2CC[C@@H](C1)N2)c1ccccc1 (stereo in doubt; 8) [listing 1 of 2 here] | – | 1000 | – |
| CCN1[C@@H]2CC[C@H]1C[C@@H](OC(=O)c1ccccc1)C2 | 6.14 | 716 | 0.98 |
| O=C(O[C@H]1C[C@H]2CC[C@@H](C1)N2)c1ccccc1 (stereo in doubt; 4a) [listing 1 of 2 here] | 7.98 | – | 161 |
| CN1[C@@H]2CC[C@H]1C[C@H](NC(=O)c1ccccc1)C2 | 4.8 | – | – |
| CN1[C@@H]2CC[C@H]1C[C@H](OC(=O)c1ccccc1)C2 (stereo in doubt; 2a) [listing 1 of 2 here] | – | 299 | – |
| CN1[C@@H]2CC[C@H]1C[C@H](OC(=O)c1ccccc1)C2 (stereo in doubt; 7) [listing 1 of 2 here] | 5.77 | – | 0.3 |
| CN1[C@@H]2CC[C@H]1C[C@H](OC(=O)c1ccccc1)C2 (stereo in doubt; 7) [listing 2 of 2 here] | – | 499 | – |
| CN1[C@@H]2CC[C@H]1C[C@H](OC(=O)c1ccc(C(C)(C)C)cc1)C2 | 4.53 | – | – |
| CN1[C@@H]2CC[C@H]1C[C@H](OC(=O)c1cccc(Cl)c1)C2 | 6.31 | 67.9 | 0.15 |
| COc1cc(C(=O)O[C@@H]2C[C@H]3CC[C@@H](C2)N3C)cc(OC)c1OC | 5.97 | 231 | 0.23 |
| CN1[C@@H]2CC[C@H]1C[C@@H](OC(=O)c1cc(Cl)cc3c1OC(C)(C)C3)C2 | 6.63 | 7.18 | 0.03 |
| CN1[C@@H]2CC[C@H]1C[C@H](OC(=O)c1ccc([N+](=O)[O-])cc1)C2 | 5.29 | 1050 | 0.2 |
| O=C(O[C@H]1C[C@H]2CC[C@@H](C1)N2)c1ccccc1 (stereo in doubt; 8) [listing 2 of 2 here] | 5.96 | – | 0.98 |
| CCc1ccc(C(=O)O[C@@H]2C[C@H]3CC[C@@H](C2)N3C)cc1 | 5.34 | 182 | 0.04 |
| CC1(C)Cc2cc(Cl)cc(C(=O)O[C@H]3C[C@H]4CC[C@@H](C3)N4)c2O1 | 7.74 | 56.2 | 3.37 |
| O=C(O[C@H]1C[C@H]2CC[C@@H](C1)N2)c1ccccc1 (stereo in doubt; 4a) [listing 2 of 2 here] | – | 1560 | – |
| COc1cccc(C(=O)O[C@@H]2C[C@H]3CC[C@@H](C2)N3)c1 | 8.11 | 262 | 33.5 |
| CN1[C@@H]2CC[C@H]1C[C@H](OC(=O)c1ccccc1)C2 (stereo in doubt; 2a) [listing 2 of 2 here] | 6.39 | – | 0.78 |
| Nc1cccc(C(=O)O[C@@H]2C[C@H]3CC[C@@H](C2)N3)c1 | 7.23 | 577 | 10.3 |
